In ChEMBL document CHEMBL5303300, “EUbOPEN Chemogenomics Library - Multiplex” (2023):
Where “and” joins values, the source holds several entries; their conditions need not be identical. Equal entries are not always repeated.

System: HEK-293T
Test: Multiplex assay against HEK293T
Format: toxicity, cell-based
Conditions: human, number of replicates 2
How it was run: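 At seeding, live cells were stained with Hoechst33342, BioTracker Green Microtubule Cytoskeleton Dye, MitoTracker Red and Annexin V Alexa Fluor 680. After compound addition they were imaged on a CQ1 microscope at 37°C and 5% CO2, and CellPathfinder machine-learning gating sorted them into Hoechst high-intensity objects or normal cells, with normal cells further split into healthy, pyknosed or fragmented nuclei and pyknosed cells into mitotic or apoptotic. Tubulin, mitochondrial-mass and membrane-permeability phenotypes are given as per cents of cells with healthy nuclei.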

[1] = 12 h, 1 µM, compound concentration 1 uM
[2] = 12 h, 10 µM, compound concentration 10 uM
[3] = 24 h, 1 µM, compound concentration 1 uM
[4] = 24 h, 10 µM, compound concentration 10 uM
[5] = 48 h, 1 µM, compound concentration 1 uM
[6] = 48 h, 10 µM, compound concentration 10 uM

C[C@@H](Oc1cc(-n2cnc3ccc(OC4CCN(C)CC4)cc32)sc1C(N)=O)c1ccccc1Cl [GSK-579289A]
Population Apoptotic (%) [1]: 49% and 50%
Population Fragmented Nuclei (%) [1]: 4% and 2%
Population Healthy Nuclei (%) [1]: 79% and 81%
Population Hoechst High Intensity Objects (%) [1]: 7% and 8%
Population Membrane Permeable-Phenotype (%) [1]: 8% and 3%
Population Mitochondria Different-Phenotype (%) [1]: 27% and 24%
Population Mitotic Cells (%) [1]: 50%
Population Normal (%) [1]: 93% and 91%
Population Pyknosed Nuclei (%) [1]: 16%
Population Tubulin-Different-Phenotype (%) [1]: 88% and 90%
Total Cell Count [1]: 686 and 707
Population Apoptotic (%) [2]: 72% and 75%
Population Fragmented Nuclei (%) [2]: 2% and 1%
Population Healthy Nuclei (%) [2]: 79% and 84%
Population Hoechst High Intensity Objects (%) [2]: 19% and 10%
Population Membrane Permeable-Phenotype (%) [2]: 7% and 3%
Population Mitochondria Different-Phenotype (%) [2]: 69% and 73%
Population Mitotic Cells (%) [2]: 27% and 25%
Population Normal (%) [2]: 80% and 89%
Population Pyknosed Nuclei (%) [2]: 17% and 13%
Population Tubulin-Different-Phenotype (%) [2]: 82% and 85%
Total Cell Count [2]: 381 and 356
Population Apoptotic (%) [3]: 41% and 65%
Population Fragmented Nuclei (%) [3]: 1% and 3%
Population Healthy Nuclei (%) [3]: 75%
Population Hoechst High Intensity Objects (%) [3]: 8% and 7%
Population Membrane Permeable-Phenotype (%) [3]: 2% and 0%
Population Mitochondria Different-Phenotype (%) [3]: 55% and 62%
Population Mitotic Cells (%) [3]: 58% and 34%
Population Normal (%) [3]: 91% and 92%
Population Pyknosed Nuclei (%) [3]: 22% and 21%
Population Tubulin-Different-Phenotype (%) [3]: 93% and 95%
Total Cell Count [3]: 585 and 584
Population Apoptotic (%) [4]: 78% and 69%
Population Fragmented Nuclei (%) [4]: 7% and 6%
Population Healthy Nuclei (%) [4]: 75% and 79%
Population Hoechst High Intensity Objects (%) [4]: 23% and 16%
Population Membrane Permeable-Phenotype (%) [4]: 1%
Population Mitochondria Different-Phenotype (%) [4]: 88% and 75%
Population Mitotic Cells (%) [4]: 21% and 30%
Population Normal (%) [4]: 76% and 84%
Population Pyknosed Nuclei (%) [4]: 16% and 14%
Population Tubulin-Different-Phenotype (%) [4]: 66% and 80%
Total Cell Count [4]: 362 and 350
Population Apoptotic (%) [5]: 68% and 63%
Population Fragmented Nuclei (%) [5]: 3% and 4%
Population Healthy Nuclei (%) [5]: 85% and 83%
Population Hoechst High Intensity Objects (%) [5]: 6% and 13%
Population Membrane Permeable-Phenotype (%) [5]: 1% and 0%
Population Mitochondria Different-Phenotype (%) [5]: 67%
Population Mitotic Cells (%) [5]: 31% and 36%
Population Normal (%) [5]: 93% and 86%
Population Pyknosed Nuclei (%) [5]: 10% and 11%
Population Tubulin-Different-Phenotype (%) [5]: 89% and 90%
Total Cell Count [5]: 471 and 559
Population Apoptotic (%) [6]: 67% and 73%
Population Fragmented Nuclei (%) [6]: 12% and 11%
Population Healthy Nuclei (%) [6]: 61% and 68%
Population Hoechst High Intensity Objects (%) [6]: 20% and 22%
Population Membrane Permeable-Phenotype (%) [6]: 4% and 3%
Population Mitochondria Different-Phenotype (%) [6]: 78% and 68%
Population Mitotic Cells (%) [6]: 32% and 26%
Population Normal (%) [6]: 79% and 77%
Population Pyknosed Nuclei (%) [6]: 26% and 19%
Population Tubulin-Different-Phenotype (%) [6]: 55% and 65%
Total Cell Count [6]: 453 and 440
